For 14 compounds, solubility, Activity and inhibition results are on record in ChEMBL document CHEMBL4043303, “Development of Novel Melanocortin Receptor Agonists Based on the Cyclic Peptide Framework of Sunflower Trypsin Inhibitor-1” (J Med Chem, 2018).

Series [1] can be described thus: Solubility of the compound in water at 1 mM. It counts as physicochemical. Particulars: buffer, 1000 µM.
Series [2] has as its target T1, Melanocortin receptor 4 (Homo sapiens, UniProt P32245). As to the kind of experiment: Agonist activity at human MC4R expressed in low doxycyclin-treated HEK293 cell membranes assessed as increase in cAMP production after 45 mins by HTRF method. It counts as functional, cell-based. The essentials:
(§1)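 T-REx-293 cells stably expressing doxycycline-inducible human MC1R, MC3R or MC4R; expression induced 24 h with 0.1 ng/mL (low) or 10 ng/mL (high, MC4R only) doxycycline. 1000 cells/well in HBSS, 20 mM HEPES pH 7.4, 0.1% BSA, 1 mM IBMX; stimulated at 37 °C. Time-resolved FRET cAMP read-out normalized to NDP-α-MSH maximum.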

Series [3] addresses T1, Melanocortin receptor 4. As to the kind of experiment: Displacement of [125I]-NDP-alpha-MSH from human MC4R LBD expressed in HEK293 cell membranes incubated for 16 to 23 hrs in dark by scintillation proximity assay. Details: concentration or dose not given beside the values. Particulars: concentration not given here.
Series [4] addresses T2, Melanocortin receptor 3 (Homo sapiens, UniProt P41968). As to the kind of experiment: Displacement of [125I]-NDP-alpha-MSH from human MC3R LBD expressed in HEK293 cell membranes incubated for 16 to 23 hrs in dark by scintillation proximity assay. Details: concentration or dose not given beside the values. Particulars: concentration not given here.
Series [5] deals with T3, Melanocyte-stimulating hormone receptor (Homo sapiens, UniProt Q01726). As to the kind of experiment: Agonist activity at human MC1R expressed in low doxycyclin-treated HEK293 cell membranes assessed as increase in cAMP production after 45 mins by HTRF method. It counts as functional, cell-based.
For another series, the target named is Melanocortin receptor 5 (Homo sapiens, UniProt P33032). Nature of the series: Displacement of [125I]-NDP-alpha-MSH from human MC5R LBD expressed in HEK293 cell membranes incubated for 16 to 23 hrs in dark by scintillation proximity assay. Further details: concentration or dose not given beside the values. The settings on record: concentration not given here.

In series [6] the target is T1, Melanocortin receptor 4. As to the kind of experiment: Agonist activity at human MC4R expressed in high doxycyclin-treated HEK293 cell membranes assessed as increase in cAMP production after 15 mins by HTRF method. In kind it is functional, cell-based. The essentials:
as §1

For series [7], the target named is T3, Melanocyte-stimulating hormone receptor. Nature of the series: Displacement of [125I]-NDP-alpha-MSH from human MC1R LBD expressed in HEK293 cell membranes incubated for 16 to 23 hrs in dark by scintillation proximity assay. Further details: concentration or dose not given beside the values. Particulars: concentration not given here.
Series [8] addresses T2, Melanocortin receptor 3. Nature of the series: Agonist activity at human MC3R expressed in low doxycyclin-treated HEK293 cell membranes assessed as increase in cAMP production after 45 mins by HTRF method. It counts as functional, cell-based. Details: concentration or dose not given beside the values. The method in brief: as §1

T2 sequence (P41968 whole entry, the tested form may be a part): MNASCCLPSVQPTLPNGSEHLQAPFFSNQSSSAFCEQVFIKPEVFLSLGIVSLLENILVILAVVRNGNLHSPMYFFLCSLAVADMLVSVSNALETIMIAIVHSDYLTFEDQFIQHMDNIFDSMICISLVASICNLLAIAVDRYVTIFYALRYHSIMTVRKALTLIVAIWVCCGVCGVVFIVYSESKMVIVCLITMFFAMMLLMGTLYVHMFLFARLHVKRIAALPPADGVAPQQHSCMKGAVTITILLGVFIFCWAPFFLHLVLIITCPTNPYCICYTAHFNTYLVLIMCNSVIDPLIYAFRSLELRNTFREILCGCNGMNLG
T1 sequence (P32245 whole entry): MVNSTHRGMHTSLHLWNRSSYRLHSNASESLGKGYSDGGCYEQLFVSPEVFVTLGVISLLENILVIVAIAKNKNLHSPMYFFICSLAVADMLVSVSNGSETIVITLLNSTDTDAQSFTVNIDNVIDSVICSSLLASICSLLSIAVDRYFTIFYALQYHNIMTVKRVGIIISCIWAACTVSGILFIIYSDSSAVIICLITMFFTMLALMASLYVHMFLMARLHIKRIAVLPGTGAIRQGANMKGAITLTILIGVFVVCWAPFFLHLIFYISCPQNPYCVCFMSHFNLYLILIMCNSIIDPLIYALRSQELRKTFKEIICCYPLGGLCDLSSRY
Sequence of Melanocortin receptor 5 (P33032 whole entry, the tested form may be a part): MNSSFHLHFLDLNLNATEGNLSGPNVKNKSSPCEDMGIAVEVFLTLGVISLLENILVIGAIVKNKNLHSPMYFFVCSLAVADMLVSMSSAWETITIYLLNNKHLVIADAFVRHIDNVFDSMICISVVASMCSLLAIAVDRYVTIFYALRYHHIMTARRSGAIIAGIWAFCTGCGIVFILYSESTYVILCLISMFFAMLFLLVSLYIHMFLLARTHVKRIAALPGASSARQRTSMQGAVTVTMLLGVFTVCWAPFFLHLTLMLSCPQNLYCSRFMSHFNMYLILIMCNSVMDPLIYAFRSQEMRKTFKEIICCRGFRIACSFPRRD
T3 sequence (Q01726 whole entry, looked up, the tested form may be a part): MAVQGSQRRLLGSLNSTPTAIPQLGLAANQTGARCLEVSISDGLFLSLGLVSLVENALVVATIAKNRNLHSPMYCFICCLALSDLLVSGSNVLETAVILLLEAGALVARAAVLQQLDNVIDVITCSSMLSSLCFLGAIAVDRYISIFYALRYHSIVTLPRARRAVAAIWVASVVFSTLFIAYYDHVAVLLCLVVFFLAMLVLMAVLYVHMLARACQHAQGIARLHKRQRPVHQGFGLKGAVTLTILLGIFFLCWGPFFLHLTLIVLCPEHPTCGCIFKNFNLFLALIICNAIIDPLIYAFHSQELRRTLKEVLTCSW

Regarding `CC[C@H](C)[C@@H]1NC(=O)[C@@H]2CCCN2C(=O)[C@@H]2CCCN2C(=O)[C@H]([C@@H](C)CC)NC(=O)[C@H](CO)NC(=O)[C@H](C)NC(=O)[C@H]([C@@H](C)O)NC(=O)[C@@H]2CSSC[C@H](NC1=O)C(=O)N(C)[C@@H](Cc1cnc[nH]1)C(=O)N[C@H](Cc1ccccc1)C(=O)N(C)[C@@H](CCCNC(=N)N)C(=O)N(C)[C@@H](Cc1c[nH]c3ccccc13)C(=O)N[C@@H](CCCNC(=N)N)C(=O)N2`, in series [1], the solubility entry is on record as “Soluble”.
For the compound `CC[C@H](C)[C@@H]1NC(=O)[C@@H]2CCCN2C(=O)[C@@H]2CCCN2C(=O)[C@H]([C@@H](C)CC)NC(=O)[C@H](CO)NC(=O)[C@H](C)NC(=O)[C@H]([C@H](C)O)NC(=O)[C@@H]2CSSC[C@H](NC1=O)C(=O)N(C)[C@@H](Cc1cnc[nH]1)C(=O)N[C@H](Cc1ccccc1)C(=O)N[C@@H](CCCNC(=N)N)C(=O)N(C)[C@@H](Cc1c[nH]c3ccccc13)C(=O)N[C@@H](CCCNC(=N)N)C(=O)N2`, the Activity (at Melanocortin receptor 4 [2]; in series [5]; at Melanocortin receptor 4 [6]; at Melanocortin receptor 3 [8]) was 100% throughout. Moreover, the inhibition (at Melanocortin receptor 4 [3]; on Melanocortin receptor 3 [4]; on Melanocortin receptor 5; in [7]) was 100% each time.
Take `CC[C@H](C)[C@@H]1NC(=O)[C@@H]2CCCN2C(=O)[C@H](Cc2c[nH]c3ccccc23)NC(=O)[C@H](CCCNC(=N)N)N(C)C(=O)[C@@H](Cc2ccccc2)NC(=O)[C@H](Cc2cnc[nH]2)N(C)C(=O)[C@H]([C@@H](C)O)NC(=O)[C@@H]2CSSC[C@H](NC1=O)C(=O)N[C@@H](Cc1ccccc1)C(=O)N1CCC[C@H]1C(=O)N[C@@H](CC(=O)O)C(=O)NCC(=O)N[C@@H](CCCNC(=N)N)C(=O)N2`: the Activity (on Melanocortin receptor 4 [2]; in [5]; at Melanocortin receptor 4 [6]; at Melanocortin receptor 3 [8]) was 100% throughout. For the same compound, the inhibition (at Melanocortin receptor 4 [3]; on Melanocortin receptor 3 [4]; at Melanocortin receptor 5; in [7]) was 100% throughout. The solubility result in series [1] is listed as “Soluble”.
For the compound `CC[C@H](C)[C@@H]1NC(=O)[C@@H]2CCCN2C(=O)[C@@H]2CCCN2C(=O)[C@H]([C@@H](C)CC)NC(=O)[C@H](CO)NC(=O)[C@H](C)NC(=O)[C@H]([C@H](C)O)NC(=O)[C@@H]2CSSC[C@H](NC1=O)C(=O)N(C)[C@@H](Cc1cnc[nH]1)C(=O)N[C@H](Cc1ccccc1)C(=O)N(C)[C@@H](CCCNC(=N)N)C(=O)N[C@@H](Cc1c[nH]c3ccccc13)C(=O)N[C@@H](CCCNC(=N)N)C(=O)N2`, the Activity (at Melanocortin receptor 4 [2]; in series [5]; at Melanocortin receptor 4 [6]; at Melanocortin receptor 3 [8]) was 100% each time. Further, the inhibition (on Melanocortin receptor 4 [3]; on Melanocortin receptor 3 [4]; at Melanocortin receptor 5; in series [7]) was 100% throughout.
Consider `CC[C@H](C)[C@@H]1NC(=O)[C@@H]2CCCN2C(=O)[C@@H]2CCCN2C(=O)[C@H]([C@@H](C)CC)NC(=O)[C@H](CO)NC(=O)[C@H](C)NC(=O)[C@H]([C@@H](C)O)NC(=O)[C@@H]2CSSC[C@H](NC1=O)C(=O)N[C@@H](Cc1cnc[nH]1)C(=O)N[C@H](Cc1ccccc1)C(=O)N(C)[C@@H](CCCNC(=N)N)C(=O)N[C@@H](Cc1c[nH]c3ccccc13)C(=O)N[C@@H](CCCNC(=N)N)C(=O)N2`, for which the solubility result in [1] is “Soluble”.
With `CC[C@H](C)[C@@H]1NC(=O)[C@@H]2CCCN2C(=O)[C@@H]2CCCN2C(=O)[C@H]([C@@H](C)CC)NC(=O)[C@H](CO)NC(=O)[C@H](C)NC(=O)[C@H]([C@@H](C)O)NC(=O)[C@@H]2CSSC[C@H](NC1=O)C(=O)N[C@@H](Cc1c[nH]cn1)C(=O)N[C@H](Cc1ccccc1)C(=O)N(C)[C@@H](CCCNC(=N)N)C(=O)N(C)[C@@H](Cc1c[nH]c3ccccc13)C(=O)N[C@@H](CCCNC(=N)N)C(=O)N2`, the solubility entry in series [1] is “Soluble”.
For the compound `CC[C@H](C)[C@@H]1NC(=O)[C@@H]2CCCN2C(=O)[C@@H]2CCCN2C(=O)[C@H]([C@@H](C)CC)NC(=O)[C@H](CO)NC(=O)[C@H](C)NC(=O)[C@H]([C@H](C)O)NC(=O)[C@@H]2CSSC[C@H](NC1=O)C(=O)N(C)[C@@H](Cc1cnc[nH]1)C(=O)N[C@H](Cc1ccccc1)C(=O)N(C)[C@@H](CCCNC(=N)N)C(=O)N(C)[C@@H](Cc1c[nH]c3ccccc13)C(=O)N[C@@H](CCCNC(=N)N)C(=O)N2`, the Activity (on Melanocortin receptor 4 [2]; in series [5]; on Melanocortin receptor 4 [6]; on Melanocortin receptor 3 [8]) was 100% throughout. Besides, the inhibition (at Melanocortin receptor 4 [3]; at Melanocortin receptor 3 [4]; at Melanocortin receptor 5; in series [7]) was 100% each time.
`CC[C@H](C)[C@@H]1NC(=O)[C@@H]2CCCN2C(=O)[C@@H]2CCCN2C(=O)[C@H]([C@@H](C)CC)NC(=O)[C@H](CO)NC(=O)[C@H](C)NC(=O)[C@H]([C@@H](C)O)NC(=O)[C@@H]2CSSC[C@H](NC1=O)C(=O)N[C@@H](Cc1cnc[nH]1)C(=O)N[C@H](Cc1ccccc1)C(=O)N[C@@H](CCCNC(=N)N)C(=O)N[C@@H](Cc1c[nH]c3ccccc13)C(=O)N[C@@H](CCCNC(=N)N)C(=O)N2`: in series [1], the solubility entry is reported as “Soluble”.
Same read-out and setting: the same measure for `CC[C@H](C)[C@@H]1NC(=O)[C@@H]2CCCN2C(=O)[C@@H]2CCCN2C(=O)[C@H]([C@@H](C)CC)NC(=O)[C@H](CO)NC(=O)[C@H](C)NC(=O)[C@H]([C@@H](C)O)NC(=O)[C@@H]2CSSC[C@H](NC1=O)C(=O)N(C)[C@@H](Cc1cnc[nH]1)C(=O)N[C@H](Cc1ccccc1)C(=O)N[C@@H](CCCNC(=N)N)C(=O)N[C@@H](Cc1c[nH]c3ccccc13)C(=O)N[C@@H](CCCNC(=N)N)C(=O)N2`: “Soluble”; for `CC[C@H](C)[C@@H]1NC(=O)[C@@H]2CCCN2C(=O)[C@@H]2CCCN2C(=O)[C@H]([C@@H](C)CC)NC(=O)[C@H](CO)NC(=O)[C@H](C)NC(=O)[C@H]([C@@H](C)O)NC(=O)[C@@H]2CSSC[C@H](NC1=O)C(=O)N(C)[C@@H](Cc1cnc[nH]1)C(=O)N[C@H](Cc1ccccc1)C(=O)N[C@@H](CCCNC(=N)N)C(=O)N(C)[C@@H](Cc1c[nH]c3ccccc13)C(=O)N[C@@H](CCCNC(=N)N)C(=O)N2`: “Soluble”; for `CC[C@H](C)[C@@H]1NC(=O)[C@@H]2CCCN2C(=O)[C@@H]2CCCN2C(=O)[C@H]([C@@H](C)CC)NC(=O)[C@H](CO)NC(=O)[C@H](C)NC(=O)[C@H]([C@@H](C)O)NC(=O)[C@@H]2CSSC[C@H](NC1=O)C(=O)N(C)[C@@H](Cc1cnc[nH]1)C(=O)N[C@H](Cc1ccccc1)C(=O)N(C)[C@@H](CCCNC(=N)N)C(=O)N[C@@H](Cc1c[nH]c3ccccc13)C(=O)N[C@@H](CCCNC(=N)N)C(=O)N2`: “Soluble”.
For the compound `CC[C@H](C)[C@@H]1NC(=O)[C@@H]2CCCN2C(=O)[C@@H]2CCCN2C(=O)[C@H]([C@@H](C)CC)NC(=O)[C@H](CO)NC(=O)[C@H](C)NC(=O)[C@H]([C@H](C)O)NC(=O)[C@@H]2CSSC[C@H](NC1=O)C(=O)N(C)[C@@H](Cc1cnc[nH]1)C(=O)N[C@H](Cc1ccccc1)C(=O)N[C@@H](CCCNC(=N)N)C(=O)N[C@@H](Cc1c[nH]c3ccccc13)C(=O)N[C@@H](CCCNC(=N)N)C(=O)N2`, the Activity (at Melanocortin receptor 4 [2]; in series [5]; on Melanocortin receptor 4 [6]; at Melanocortin receptor 3 [8]) was 100% each time. Besides, the inhibition (on Melanocortin receptor 4 [3]; at Melanocortin receptor 3 [4]; at Melanocortin receptor 5; in [7]) was 100% throughout.
Regarding `CC[C@H](C)[C@@H]1NC(=O)[C@@H]2CCCN2C(=O)[C@@H]2CCCN2C(=O)[C@H]([C@@H](C)CC)NC(=O)[C@H](CO)NC(=O)[C@H](C)NC(=O)[C@H]([C@@H](C)O)NC(=O)[C@@H]2CSSC[C@H](NC1=O)C(=O)N[C@@H](Cc1cnc[nH]1)C(=O)N[C@H](Cc1ccccc1)C(=O)N[C@@H](CCCNC(=N)N)C(=O)N(C)[C@@H](Cc1c[nH]c3ccccc13)C(=O)N[C@@H](CCCNC(=N)N)C(=O)N2`, the solubility entry in series [1] is on record as “Soluble”.
Regarding `CC[C@H](C)[C@@H]1NC(=O)[C@@H]2CCCN2C(=O)[C@@H]2CCCN2C(=O)[C@H]([C@@H](C)CC)NC(=O)[C@H](CO)NC(=O)[C@H](C)NC(=O)[C@H]([C@H](C)O)NC(=O)[C@@H]2CSSC[C@H](NC1=O)C(=O)N[C@@H](Cc1cnc[nH]1)C(=O)N[C@H](Cc1ccccc1)C(=O)N[C@@H](CCCNC(=N)N)C(=O)N(C)[C@@H](Cc1c[nH]c3ccccc13)C(=O)N[C@@H](CCCNC(=N)N)C(=O)N2`, the Activity (on Melanocortin receptor 4 [2]; in series [5]; on Melanocortin receptor 4 [6]; at Melanocortin receptor 3 [8]) was 100% in each case. The inhibition (at Melanocortin receptor 4 [3]; on Melanocortin receptor 3 [4]; on Melanocortin receptor 5; in series [7]) was 100% each time.
